MIN6 prolif = induces beta-cell replication in MIN6 cells | proliferation, % at 10 µM | hit rate 0.29% among 330,000 | MIN6 cells proliferation, ATPlite luminescence, 48 h; cells starved in 0.2% serum; 100% = growth in 10% serum;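 active means compounds whose signal lies at least 3.5 SD above the mean of all wells on their plate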;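 further: 0% = DMSO-treated cells in low-serum medium and 100% = 10% serum control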
Ins promoter up = MIN6 insulin promoter up-regulation. MIN6 insulin promoter-GFP reporter, high-content imaging; hits give high values. z-score at 5 µM. hit rate 0.3% among 190,000. AID 1625;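 active means z-score above 3 at 5 µM with at least 500 cells counted in the well; inconclusive means wells under 500 cells, flagged as cytotoxic or low count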
SR-BI DiI-HDL act = SR-BI HDL lipid transfer activation. CHO ldlA[mSR-BI] cells, DiI-HDL uptake fluorescence, 3 h; 100 = double the neutral-control signal. activation, % at 12.5 µM. hit rate 0.096% among 320,000. AID 504775;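 active means mean replicate activation of at least 60% and every replicate at or above 60%; inconclusive means mean or all-replicate condition met, but not both; inactive means mean below 60% and not all replicates reaching 60%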;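 further: 0% = median plate neutral-control signal and 100% = twice that signal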
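Material – SR-BI-overexpressing, LDLR-lacking CHO cells · Medium – BSA-supplemented, HEPES-buffered Ham's F12, pH 7.4 · Doses – single concentration · Times – compound with DiI-HDL co-incubation, 3 h at 37 °C · Measured by – bottom-read fluorescence, 550/595 nm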
SR-BI HDL uptake = blocks mouse SR-BI lipid uptake from DiI-HDL. ldlA[mSR-BI] CHO cells, DiI-HDL uptake fluorescence, 3 h. inhibition, % at 12.5 µM. hit rate 0.96% among 320,000. AID 488896;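 active means mean replicate inhibition of at least 70% and a set share of replicates each scoring 70 or more; inconclusive means meets just one of the two criteria; inactive means fails both criteria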;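 further: 0% = median of neutral control wells and 100% = median of positive control wells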
Target sequence (Q61009 whole entry, looked up): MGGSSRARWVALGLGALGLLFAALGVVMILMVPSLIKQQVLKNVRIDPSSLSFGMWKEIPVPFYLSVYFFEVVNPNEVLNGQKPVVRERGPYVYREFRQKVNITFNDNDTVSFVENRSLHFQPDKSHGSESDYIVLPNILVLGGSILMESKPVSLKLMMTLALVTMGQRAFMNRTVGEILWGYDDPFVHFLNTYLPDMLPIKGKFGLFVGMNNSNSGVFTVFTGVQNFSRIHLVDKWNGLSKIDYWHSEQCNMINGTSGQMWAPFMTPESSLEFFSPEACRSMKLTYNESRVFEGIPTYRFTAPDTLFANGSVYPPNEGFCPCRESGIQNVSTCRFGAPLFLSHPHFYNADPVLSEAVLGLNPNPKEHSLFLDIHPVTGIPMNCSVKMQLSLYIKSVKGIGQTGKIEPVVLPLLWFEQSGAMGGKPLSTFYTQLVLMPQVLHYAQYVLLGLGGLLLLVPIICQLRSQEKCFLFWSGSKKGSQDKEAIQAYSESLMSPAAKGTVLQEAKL
HTR2A ag = activates the mouse 5-HT2A serotonin receptor. P35363. hit rate 0.66% among 360,000. CHO-K1 mHTR2A beta-arrestin complementation, luminescence; percent of 30 µM serotonin response. activation, % at 7.6 µM. AID 624169;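 active means activation above a run cutoff, the mean activation of all tested compounds plus 3 SD, cut at about 14% in these data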;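 further: 0% = plate median of compound wells and 100% = 30 µM serotonin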
Calb FLC = affects C. albicans growth with fluconazole | hit rate 0.57% among 300,000 | AID 1979 | growth inhibition, % (concentration not given with the values) | C. albicans CaCi-2 + fluconazole, Alamar Blue growth, 48 h;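 active means growth inhibition above about 58% in most replicates, limit read from the data, passing the limit was not always enough; inconclusive means exactly half the replicates above a set limit; inactive means most replicates below a set limit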;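 further: all wells also contain fluconazole at 8 µg/ml as a sub-toxic cotreatment; 0% = median of DMSO wells and 100% = median of geldanamycin control wells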
* marks the source's active call; other numbers are inactive results; ? = inconclusive; nt = no result given. The list is not random: actives were taken first. Their share in the collection is about 2.4%.

SMILES	MIN6 prolif	Ins promoter up	SR-BI DiI-HDL act	SR-BI HDL uptake	HTR2A ag	Calb FLC
Cc1ccc(C)c(CN2C(=O)C(C)Oc3ccc(C)cc32)c1 (configuration not stated)	3	-0.65	-77	77*	-4	5
Cc1cc(O)c2c(c1O)C(=O)[C@]13C(=C2O)C(=O)[C@@H]2[C@@H](O)[C@H]1[C@@H]1[C@H](O)[C@H]3C(=O)C3=C(O)c4c(O)cc(C)c(O)c4C(=O)[C@]312	-6	nt	-95	95*	10	nt
Cc1ccc(-n2c(SCC(=O)N/N=C/c3c(C)nn(-c4ccccc4)c3C)nc3ccccc3c2=O)cc1	-3	0.11	-49	49	7	-5
CC(=O)Oc1ccccc1Cn1c(C)c(C(=O)NCc2ccccc2C(F)(F)F)sc1=O	nt	nt	nt	nt	1	nt
Cc1ccc(-n2c(-c3ccccc3)c[n+]3c2CCC3)cc1	-7	?	8	-8	1	96*
O=C([C@H]1O[C@@H](n2ccc(=O)[nH]c2=O)[C@H](O)[C@@H]1O)N1CCC(F)(F)CC1	nt	nt	nt	nt	1	nt
CN(C)CC(=O)Nc1ccc2c(c1)[C@H]1C[C@H](CC(=O)NCc3ccc4c(c3)OCO4)O[C@H](CO)[C@H]1O2	nt	nt	nt	nt	0	nt
COc1ccc(C(=O)/C=C2\Sc3ccccc3N2C)cc1	-5	0	-28	28	2	0
CC(C)CN(C(=O)COC(=O)c1cccc2ccccc12)c1c(N)n(Cc2ccccc2)c(=O)[nH]c1=O	-6	nt	-49	49	-3	-3
CC1(C)Oc2c(ccc(O)c2CN2CCOCC2)C2=C1CCCC2	nt	nt	-26	26	-2	nt
O=C(Nc1cccc(Cl)c1)Nc1nccs1	-1	-0.02	-13	13	1	80*
CCN(CC)c1ccc(/C=N/NC(=O)c2cccc(S(=O)(=O)N3CCOCC3)c2)c(O)c1	-6	-6.4	-114	114*	-1	102*
Cc1ccc(C(=O)N/N=C\C=C\c2ccc(Br)cc2)cn1	-1	nt	-13	13	-1	28
Cc1ccc(NC(=S)N2CCN(S(=O)(=O)c3ccc(F)cc3)CC2)cc1	-5	nt	6	-6	-4	15
COc1cc(C(=O)Nc2ccc(Nc3ccccc3)cc2)cc(OC)c1OC	-1	nt	-79	79*	0	56
O=C(NC(Cc1ccccc1)C(=O)O)/C(=C/c1ccc(Cl)cc1)NC(=O)c1ccco1 (configuration not stated)	0	nt	12	-12	-6	1
O=C(N/N=C\c1ccc([N+](=O)[O-])s1)c1cncc(Br)c1	-6	-2.1	-30	30	-7	108*
O=C(NCc1cccc2[nH]ccc12)C1CCC(=O)N(CCc2ccccc2)C1 (configuration not stated)	-1	nt	120*	-120	5	17
CCOc1ccccc1/C=C/c1onc(C)c1S(=O)(=O)N1CCC(C(=O)NC(C)C)CC1	0	nt	-51	51	-2	?
O=C1NN(c2ccc(Cl)c(Cl)c2)C(=O)/C1=C/c1ccc(-c2ccccc2C(=O)O)o1	-4	nt	12	-12	-3	81*
CCCCN(CCCC)S(=O)(=O)c1ccc(SCC(=O)OCC)c([N+](=O)[O-])c1	-4	0.14	-3	3	-2	19
COc1ccc(-c2cc(C(=O)N3CCCCCC3)c3ccccc3n2)cc1OC	nt	nt	nt	nt	-6	nt
COc1ccc(-n2c(SCC(=O)N3CCCCC3C)nnc2-c2cccnc2)cc1 (configuration not stated)	-2	1	117*	-117	-4	-6
CCOc1cc(N2CCOCC2)c(OCC)cc1NC(=O)c1ccc2ccccc2n1	-4	-2	-95	95*	2	1
CCNC(=O)c1cccc(NC(=O)c2cc(C3CC3)nc3c2cnn3C(C)C)c1	3	nt	-75	75*	-3	nt
SMILES	MIN6 prolif	Ins promoter up	SR-BI DiI-HDL act	SR-BI HDL uptake	HTR2A ag	Calb FLC
O=C(NC(=S)Nc1cc(Cl)ccc1Cl)c1ccco1	nt	nt	nt	nt	-2	nt
COc1ccc(C2=Nc3ccc(C)cc3C(c3ccccc3)N2CC(=O)NN)cc1 (configuration not stated)	-1	0.11	8	-8	-5	-9
Cc1cccc(N2CCN(c3nc(C)cc(C)c3C#N)CC2C)c1 (configuration not stated)	-2	nt	-25	25	6	90*
COc1ccc(C=NNc2nc3ccccc3s2)cc1	nt	nt	-14	14	-1	nt
CCOC(=O)C1=NOC2(C1)C(=O)Nc1ccc(OC)cc12 (configuration not stated)	nt	nt	nt	nt	0	nt
COc1ccc(C2OCC(C)(C)CO2)cc1OC	nt	nt	77*	-77	5	nt
CC1(c2cccc(Br)c2)NC(=O)N(CC(=O)Nc2ccc3c(c2)OCCO3)C1=O (configuration not stated)	-2	nt	8	-8	6	nt
O=C(NCc1ccco1)c1ccccc1NS(=O)(=O)c1ccc(Br)s1	-4	-0.52	5	-5	-7	108*
COc1ccc(-c2nn(C)c(=O)c3ccccc23)cc1NC(=O)COc1ccc(C)cc1	-3	-2.1	-92	92*	0	-1
CCN=C1S/C(=C/c2ccc(-c3ccc(F)cc3)o2)C(=O)N1CC	-2	nt	-72	72*	-4	1
O=C(Cn1ccc(NC(=O)OCc2ccccc2)nc1=O)NCCCn1ccnc1	-4	nt	31	-31	-1	nt
COc1cnc(-c2ccccn2)nc1Sc1c(Cl)cccc1Cl	-4	nt	-2	2	-8	-2
Cc1cc(NC(=O)CSCC(=O)Nc2nc3ccc(F)cc3s2)no1	0	nt	5	-5	9	nt
Cc1ccc(NC(=O)c2ccc([N+](=O)[O-])s2)cc1S(=O)(=O)N1CCOCC1	-6	nt	-52	52	-7	nt
CC1CCN(c2ccc(NC(=O)c3ccc([N+](=O)[O-])o3)cc2)CC1	-3	nt	-87	87*	-5	-3
CSCCNC(=O)C1(C)CCN1C(=O)c1cc(C)n(C)n1 (configuration not stated)	nt	nt	nt	nt	1	nt
O=[N+]([O-])c1c(C(Cl)Cl)nn(-c2ccc(Cl)cc2)c1N1CCCCC1	-6	nt	-60	60	4	81*
COc1ccc(C(=O)NNc2ccccc2)cc1OC	-4	1.1	-9	9	9	106*
NC(=O)C1CCN(C(=O)C2CCC(=O)N(CC3CCCCC3)C2)CC1 (configuration not stated)	0	nt	-2	2	-5	-4
COc1ccc(NC(=O)CSc2nc3c(c(=O)n2C)SCC3)cc1OC	0	nt	1	-1	10	2

Compound activity: PubChem, several laboratories
